# According to ChEMBL document CHEMBL4138092, “Antibacterial activity and mechanism of action of the benzazole acrylonitrile-based compounds: In vitro, spectroscopic, and docking studies” (2017):
# The source made the active and inactive calls. The calls are words filed in the database; no cut-off is given here.
# How the values were obtained:
# Bacillus spizizenii [1] = assay: Antibacterial activity against Bacillus subtilis ATCC 6633 after 24 to 48 hrs by agar well diffusion method; assay type: functional
# Method in brief: (§1)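 Mueller Hinton agar plates spread with bacteria (10⁶ cells/ml). Wells were filled with 50 µl of compound and incubated at 37 °C for 24–48 h. The inhibition zone diameter (mm) was measured with a transparent scale. Amoxicillin 5.0 mg/ml at 50 µl/well served as the positive control.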
# Escherichia coli [2] = assay: Antibacterial activity against Escherichia coli ATCC 25922 after 24 hrs by agar well diffusion method; assay type: functional; settings: ATCC 25922, 24 h
# Pseudomonas aeruginosa [3] = assay: Antibacterial activity against Pseudomonas aeruginosa ATCC 27853 after 24 hrs by agar well diffusion method; assay type: functional; settings: ATCC 27853, 24 h
# Staphylococcus aureus [4] = assay: Antibacterial activity against Staphylococcus aureus ATCC 25923 after 24 hrs by agar well diffusion method; assay type: functional; settings: ATCC 25923, 24 h
# Bacillus spizizenii [5] = assay: Antibacterial activity against Bacillus subtilis ATCC 6633 after 24 hrs by agar well diffusion method; assay type: functional; settings: ATCC 6633, 24 h
# Escherichia coli [6] = assay: Antibacterial activity against Escherichia coli ATCC 25922 after 24 to 48 hrs by agar well diffusion method; assay type: functional; method in brief: as §1
# Pseudomonas aeruginosa [7] = assay: Antibacterial activity against Pseudomonas aeruginosa ATCC 27853 after 24 to 48 hrs by agar well diffusion method; assay type: functional; method in brief: as §1
# Staphylococcus aureus [8] = assay: Antibacterial activity against Staphylococcus aureus ATCC 25923 after 24 to 48 hrs by agar well diffusion method; assay type: functional; method in brief: as §1
# [9] = target: Beta-lactamase (Escherichia coli) (UniProt Q53TY8); assay: Binding affinity to Escherichia coli beta-lactamase in phosphate buffer at pH 7.4 at 6 10^-5M after 3 mins by UV-vis spectroscopic analysis
# Method in brief: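 Compound at 6 × 10^-5 M in 0.01 M phosphate buffer pH 7.4 was titrated with 10 µl aliquots of 1 × 10^-6 M β-lactamase. Absorbance spectra were recorded at 200–700 nm after 3 min equilibration per addition, continuing until no further change (saturation).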
# [10] = target: Beta-lactamase (Escherichia coli) (UniProt Q53TY8); assay: Binding affinity to Escherichia coli beta-lactamase in phosphate buffer at pH 7.4 at 6 10^-5M after 3 mins by fluorescence titration analysis
# Method in brief: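 Fixed compound concentration in phosphate buffer pH 7.4, titrated with 10 µl additions of 1 × 10^-6 M β-lactamase. Excitation was 280 or 290 nm depending on compound, with emission scanned 300–600 nm and slits 5–10 nm. Readings followed 3 min equilibration per addition in a 1 cm quartz cell, continuing to saturation.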
# [11] = target: Beta-lactamase (Escherichia coli) (UniProt Q53TY8); assay: Binding affinity to Escherichia coli beta-lactamase in phosphate buffer at pH 7.4 at 6 10^-5M by CD spectral analysis
# Method in brief: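 Successive additions of compound (6 × 10^-5 M) were made to 1.0 mL β-lactamase in phosphate buffer pH 7.4. CD spectra were recorded at 25 °C over 200–700 nm, scan speed 50 nm/min, bandwidth 1 nm.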
# [12] = target: Beta-lactamase (Escherichia coli) (UniProt Q53TY8); assay: Binding affinity to Escherichia coli beta-lactamase assessed as chemical shift in phosphate buffer at pH 7.4 after 60 mins by NMR analysis
# [13] = system: Bifidobacterium longum subsp. infantis; assay: Inhibition of beta-lactamase in Bifidobacterium infantis assessed as potentiation of amoxicillin induced antibacterial activity at 10 to 100% amoxicillin to compound dilution after 24 hrs by agar well diffusion method
# Method in brief: (§2)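 Amoxicillin (1.0 µg/ml) was combined with test compound and diluted to 100, 80, 60, 40, 10 and 5%. The mixtures were serially diluted in sterile water, and 100 µl was added to 900 µl nutrient broth. Tubes were inoculated with 10 µl of 10⁵ cells/ml and held 24 h at 37±1 °C. Growth/no growth was scored visually. Controls were bacteria in broth alone and sterile broth alone.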
# [14] = system: Bifidobacterium longum subsp. infantis; assay: Inhibition of beta-lactamase in Bifidobacterium infantis assessed as potentiation of amoxicillin induced antibacterial activity at 5% amoxicillin to compound dilution after 24 hrs by agar well diffusion method; method in brief: as §2
# [15] = system: Escherichia coli ATCC 25922; assay: Inhibition of beta-lactamase in Escherichia coli ATCC 25922 assessed as potentiation of amoxicillin induced antibacterial activity at 10 to 100% amoxicillin to compound dilution after 24 hrs by agar well diffusion method; method in brief: as §2
# [16] = system: Escherichia coli ATCC 25922; assay: Inhibition of beta-lactamase in Escherichia coli ATCC 25922 assessed as potentiation of amoxicillin induced antibacterial activity at 5% amoxicillin to compound dilution after 24 hrs by agar well diffusion method; method in brief: as §2
# [17] = target: Beta-lactamase (Staphylococcus aureus) (UniProt P00807); assay: Inhibition of beta-lactamase in Staphylococcus aureus ATCC 25923 assessed as potentiation of amoxicillin induced antibacterial activity at 10 to 100% amoxicillin to compound dilution after 24 hrs by agar well diffusion method; method in brief: as §2
# [18] = target: Beta-lactamase (Staphylococcus aureus) (UniProt P00807); assay: Inhibition of beta-lactamase in Staphylococcus aureus ATCC 25923 assessed as potentiation of amoxicillin induced antibacterial activity at 5% amoxicillin to compound dilution after 24 hrs by agar well diffusion method; method in brief: as §2
# [19] = target: Beta-lactamase (Pseudomonas aeruginosa) (UniProt Q79MP6); assay: Inhibition of beta-lactamase in Pseudomonas aeruginosa ATCC 27853 assessed as potentiation of amoxicillin induced antibacterial activity at 10 to 100% amoxicillin to compound dilution after 24 hrs by agar well diffusion method; method in brief: as §2
# [20] = target: Beta-lactamase (Pseudomonas aeruginosa) (UniProt Q8RL90); assay: Inhibition of beta-lactamase in Pseudomonas aeruginosa ATCC 27853 assessed as potentiation of amoxicillin induced antibacterial activity at 5% amoxicillin to compound dilution after 24 hrs by agar well diffusion method; method in brief: as §2
# Bifidobacterium longum = assay: Antibacterial activity against Bifidobacterium infantis after 24 hrs by agar well diffusion method; assay type: functional, Bifidobacterium longum subsp. infantis
# [21] = system: Bifidobacterium longum subsp. infantis; assay: Inhibition of beta-lactamase in Bifidobacterium infantis assessed as potentiation of amoxicillin induced antibacterial activity by measuring amoxicillin MIC after 24 hrs by agar well diffusion method (reference value: 1.5 ug/ml); method in brief: as §2
# [22] = system: Escherichia coli ATCC 25922; assay: Inhibition of beta-lactamase in Escherichia coli ATCC 25922 assessed as potentiation of amoxicillin induced antibacterial activity by measuring amoxicillin MIC after 24 hrs by agar well diffusion method (reference value: 1.5 ug/ml); method in brief: as §2
# [23] = target: Beta-lactamase (Staphylococcus aureus) (UniProt P00807); assay: Inhibition of beta-lactamase in Staphylococcus aureus ATCC 25923 assessed as potentiation of amoxicillin induced antibacterial activity by measuring amoxicillin MIC after 24 hrs by agar well diffusion method (reference value: 1.5 ug/ml); method in brief: as §2
# [24] = target: Beta-lactamase (Pseudomonas aeruginosa) (UniProt Q79MP6); assay: Inhibition of beta-lactamase in Pseudomonas aeruginosa ATCC 27853 assessed as potentiation of amoxicillin induced antibacterial activity by measuring amoxicillin MIC after 24 hrs by agar well diffusion method (reference value: 1 ug/ml); method in brief: as §2
# [25] = system: Bifidobacterium longum subsp. infantis; assay: Inhibition of beta-lactamase in Bifidobacterium infantis assessed as potentiation of amoxicillin induced antibacterial activity after 24 hrs by agar well diffusion method; method in brief: as §2
# [26] = system: Escherichia coli ATCC 25922; assay: Inhibition of beta-lactamase in Escherichia coli ATCC 25922 assessed as potentiation of amoxicillin induced antibacterial activity after 24 hrs by agar well diffusion method; method in brief: as §2
# [27] = target: Beta-lactamase (Staphylococcus aureus) (UniProt P00807); assay: Inhibition of beta-lactamase in Staphylococcus aureus ATCC 25923 assessed as potentiation of amoxicillin induced antibacterial activity after 24 hrs by agar well diffusion method; method in brief: as §2
# [28] = target: Beta-lactamase (Pseudomonas aeruginosa) (UniProt Q8RL90); assay: Inhibition of beta-lactamase in Pseudomonas aeruginosa ATCC 27853 assessed as potentiation of amoxicillin induced antibacterial activity after 24 hrs by agar well diffusion method; method in brief: as §2
smiles,measurement,setting,value
CN(C)c1ncc(/C=C(\C#N)c2nc3ccccc3[nH]2)cn1,inhibition zone (IZ),Bacillus spizizenii [1],39 mm
same,MIC,Escherichia coli [2],14.3 µg/mL
same,MIC,Pseudomonas aeruginosa [3],11.1 µg/mL
same,MIC,Staphylococcus aureus [4],11.1 µg/mL
same,MIC,Bacillus spizizenii [5],20 µg/mL
same,inhibition zone (IZ),Escherichia coli [6],50 mm
same,inhibition zone (IZ),Pseudomonas aeruginosa [7],30 mm
same,inhibition zone (IZ),Staphylococcus aureus [8],30 mm
N#C/C(=C\c1cnc(NCc2ccccc2)nc1)c1nc2ccccc2[nH]1,inhibition zone (IZ),Bacillus spizizenii [1],40 mm
same,MIC,Escherichia coli [2],18 µg/mL
same,MIC,Pseudomonas aeruginosa [3],18 µg/mL
same,MIC,Staphylococcus aureus [4],18 µg/mL
same,MIC,Bacillus spizizenii [5],25 µg/mL
same,inhibition zone (IZ),Escherichia coli [6],45 mm
same,inhibition zone (IZ),Pseudomonas aeruginosa [7],30 mm
same,inhibition zone (IZ),Staphylococcus aureus [8],35 mm
N#C/C(=C\c1cnc(NCc2ccccc2)nc1)c1nc2ccccc2s1,inhibition zone (IZ),Bacillus spizizenii [1],39 mm
same,MIC,Escherichia coli [2],18.3 µg/mL
same,MIC,Pseudomonas aeruginosa [3],18.3 µg/mL
same,MIC,Staphylococcus aureus [4],18.3 µg/mL
same,MIC,Bacillus spizizenii [5],18.3 µg/mL
same,inhibition zone (IZ),Escherichia coli [6],50 mm
same,inhibition zone (IZ),Pseudomonas aeruginosa [7],35 mm
same,inhibition zone (IZ),Staphylococcus aureus [8],35 mm
N#C/C(=C\c1cnc(Nc2ccc(Cl)cc2)nc1)c1nc2ccccc2[nH]1,inhibition zone (IZ),Bacillus spizizenii [1],40 mm
same,MIC,Escherichia coli [2],9 µg/mL
same,MIC,Pseudomonas aeruginosa [3],9 µg/mL
same,MIC,Staphylococcus aureus [4],9 µg/mL
same,MIC,Bacillus spizizenii [5],13 µg/mL
same,inhibition zone (IZ),Escherichia coli [6],40 mm
same,inhibition zone (IZ),Pseudomonas aeruginosa [7],28 mm
same,inhibition zone (IZ),Staphylococcus aureus [8],32 mm
same,Activity,[9],Active
same,Activity,[10],Active
same,Activity,[11],Active
same,Activity,[12],Active
same,inhibition,[13],Active
same,inhibition,[14],inactive
same,inhibition,[15],Active
same,inhibition,[16],inactive
same,inhibition,[17],Active
same,inhibition,[18],inactive
same,inhibition,[19],Active
same,inhibition,[20],inactive
same,MIC,Bifidobacterium longum,9 µg/mL
same,MIC,[21],0.9 µg/mL
same,MIC,[22],0.9 µg/mL
same,MIC,[23],0.9 µg/mL
same,MIC,[24],1.3 µg/mL
same,fractional inhibitory concentration index (FICI),[25],0.2
same,fractional inhibitory concentration index (FICI),[26],0.2
same,fractional inhibitory concentration index (FICI),[27],0.2
same,fractional inhibitory concentration index (FICI),[28],0.2
N#C/C(=C\c1cnc(Nc2ccc(Cl)cc2)nc1)c1nc2ccccc2s1,inhibition zone (IZ),Bacillus spizizenii [1],35 mm
same,MIC,Escherichia coli [2],11.1 µg/mL
same,MIC,Pseudomonas aeruginosa [3],11.1 µg/mL
same,MIC,Staphylococcus aureus [4],11.1 µg/mL
same,MIC,Bacillus spizizenii [5],20 µg/mL
same,inhibition zone (IZ),Escherichia coli [6],40 mm
same,inhibition zone (IZ),Pseudomonas aeruginosa [7],30 mm
same,inhibition zone (IZ),Staphylococcus aureus [8],30 mm
CN(C)c1ncc(/C=C(\C#N)c2nc3ccccc3s2)cn1,inhibition zone (IZ),Bacillus spizizenii [1],45 mm
same,MIC,Escherichia coli [2],50 µg/mL
same,MIC,Pseudomonas aeruginosa [3],35.8 µg/mL
same,MIC,Staphylococcus aureus [4],35.8 µg/mL
same,MIC,Bacillus spizizenii [5],50 µg/mL
same,inhibition zone (IZ),Escherichia coli [6],52 mm
same,inhibition zone (IZ),Pseudomonas aeruginosa [7],32 mm
same,inhibition zone (IZ),Staphylococcus aureus [8],35 mm
N#C/C(=C\c1cnc(N2CCOCC2)nc1)c1nc2ccccc2s1,inhibition zone (IZ),Bacillus spizizenii [1],39 mm
same,MIC,Escherichia coli [2],35.8 µg/mL
same,MIC,Pseudomonas aeruginosa [3],35.8 µg/mL
same,MIC,Staphylococcus aureus [4],27.8 µg/mL
same,MIC,Bacillus spizizenii [5],50 µg/mL
same,inhibition zone (IZ),Escherichia coli [6],40 mm
same,inhibition zone (IZ),Pseudomonas aeruginosa [7],30 mm
same,inhibition zone (IZ),Staphylococcus aureus [8],32 mm
CC1(C)S[C@@H]2[C@H](NC(=O)[C@H](N)c3ccc(O)cc3)C(=O)N2[C@H]1C(=O)O [AMOXICILLIN],inhibition zone (IZ),Bacillus spizizenii [1],14 mm
same,MIC,Escherichia coli [2],1.5 µg/mL
same,MIC,Pseudomonas aeruginosa [3],1 µg/mL
same,MIC,Staphylococcus aureus [4],1.5 µg/mL
same,MIC,Bacillus spizizenii [5],1.5 µg/mL
same,inhibition zone (IZ),Escherichia coli [6],21 mm
same,inhibition zone (IZ),Pseudomonas aeruginosa [7],24 mm
same,inhibition zone (IZ),Staphylococcus aureus [8],25 mm
same,MIC,Bifidobacterium longum,1.5 µg/mL
N#C/C(=C\c1cnc(N2CCOCC2)nc1)c1nc2ccccc2[nH]1,inhibition zone (IZ),Bacillus spizizenii [1],39 mm
same,MIC,Escherichia coli [2],27.8 µg/mL
same,MIC,Pseudomonas aeruginosa [3],27.8 µg/mL
same,MIC,Staphylococcus aureus [4],27.8 µg/mL
same,MIC,Bacillus spizizenii [5],27.8 µg/mL
same,inhibition zone (IZ),Escherichia coli [6],40 mm
same,inhibition zone (IZ),Pseudomonas aeruginosa [7],35 mm
same,inhibition zone (IZ),Staphylococcus aureus [8],35 mm
